Assay results taken from ChEMBL document CHEMBL1137710, “Synthesis and in vitro antitumor activity of new quinoxaline derivatives” (2009).

Columns and labels:
Type in all cases: functional
NCI-H460 [1] = test: Anticancer activity against human NCI-H460 cells assessed as cell growth at 100 uM after 48 hrs by sulforhodamine B assay; conditions: NCI-H460, 48 h, read-out: Activity
CCRF-CEM = test: Growth inhibition of human CCRF-CEM cells after 48 hrs by sulforhodamine B assay
Outline: (§1)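 NCI 60-human-tumor-cell-line panel, with compounds tested over a 5-log dose range. Values are taken from dose-response curves as log10 molar concentrations: GI50 is 50% net growth inhibition, TGI is total growth inhibition, and LC50 is 50% net cell death.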

HL-60(TB) = test: Growth inhibition of human HL-60(TB) cells after 48 hrs by sulforhodamine B assay; conditions: HL-60, 48 h
Outline: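 Tested only on compounds active in a three-line prescreen, in the NCI 60-human-tumour-cell-line panel over a 5-log dose range. Values come from dose–response curves as log10 molar GI50, the concentration inhibiting 50% net cell growth. Log10 TGI (total growth inhibition) and log10 LC50 (50% net cell death) were derived too. Mean graph midpoints include insensitive lines at the highest concentration tested.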

SR = test: Growth inhibition of human SR cells after 48 hrs by sulforhodamine B assay
Outline: (§2)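 Run in the NCI 60-human-tumour-cell-line panel, tested over a 5-log dose range. Dose–response curves gave three values per cell line, each as a log10 molar concentration: GI50 (50% inhibition of net cell growth), TGI (total inhibition of net growth) and LC50 (50% net cell death). The mean graph midpoint is the arithmetic mean over all lines, with insensitive lines entered at the highest concentration tested.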

MOLT-4 = test: Growth inhibition of human MOLT4 cells after 48 hrs by sulforhodamine B assay; conditions: MOLT-4, 48 h; outline: as §1
A549 = test: Growth inhibition of human A549 cells after 48 hrs by sulforhodamine B assay; conditions: A549, 48 h; outline: as §1
EKVX = test: Growth inhibition of human EKVX cells after 48 hrs by sulforhodamine B assay; outline: as §1
HOP-62 = test: Growth inhibition of human HOP62 cells after 48 hrs by sulforhodamine B assay; conditions: HOP-62, 48 h; outline: as §1
HOP-92 = test: Growth inhibition of human HOP92 cells after 48 hrs by sulforhodamine B assay; conditions: HOP-92, 48 h; outline: as §1
NCI-H226 = test: Growth inhibition of human NCI-H226 cells after 48 hrs by sulforhodamine B assay; conditions: NCI-H226, 48 h; outline: as §1
NCI-H460 [2] = test: Growth inhibition of human NCI-H460 cells after 48 hrs by sulforhodamine B assay; conditions: NCI-H460, 48 h; outline: as §1
HCT-15 = test: Growth inhibition of human HCT15 cells after 48 hrs by sulforhodamine B assay; conditions: HCT-15, 48 h; outline: as §1
HT-29 = test: Growth inhibition of human HT-29 cells after 48 hrs by sulforhodamine B assay; conditions: HT-29, 48 h; outline: as §1
KM12 = test: Growth inhibition of human KM12 cells after 48 hrs by sulforhodamine B assay; conditions: KM12, 48 h; outline: as §1
SNB-75 = test: Growth inhibition of human SNB75 cells after 48 hrs by sulforhodamine B assay; conditions: SNB-75, 48 h; outline: as §2
Malme-3M = test: Growth inhibition of human MALME-3M cells after 48 hrs by sulforhodamine B assay; outline: as §1
UACC-257 = test: Growth inhibition of human UACC257 cells after 48 hrs by sulforhodamine B assay; conditions: UACC-257, 48 h; outline: as §2
IGROV-1 = test: Growth inhibition of human IGROV1 cells after 48 hrs by sulforhodamine B assay; conditions: IGROV-1, 48 h; outline: as §1
OVCAR-8 = test: Growth inhibition of human OVCAR8 cells after 48 hrs by sulforhodamine B assay; conditions: OVCAR-8, 48 h; outline: as §1
SK-OV-3 = test: Growth inhibition of human SKOV3 cells after 48 hrs by sulforhodamine B assay; conditions: SK-OV-3, 48 h; outline: as §1
ACHN = test: Growth inhibition of human ACHN cells after 48 hrs by sulforhodamine B assay
TK-10 = test: Growth inhibition of human TK10 cells after 48 hrs by sulforhodamine B assay; conditions: TK-10, 48 h; outline: as §2
UO-31 = test: Growth inhibition of human UO31 cells after 48 hrs by sulforhodamine B assay; conditions: UO-31, 48 h; outline: as §2
PC-3 = test: Growth inhibition of human PC3 cells after 48 hrs by sulforhodamine B assay; conditions: PC-3, 48 h; outline: as §1
DU-145 = test: Growth inhibition of human DU145 cells after 48 hrs by sulforhodamine B assay; conditions: DU-145, 48 h; outline: as §1
BT-549 = test: Growth inhibition of human BT549 cells after 48 hrs by sulforhodamine B assay; conditions: BT-549, 48 h; outline: as §1
T47D = test: Growth inhibition of human T47D cells after 48 hrs by sulforhodamine B assay; outline: as §2
MCF7 = test: Growth inhibition of human MCF7 cells after 48 hrs by sulforhodamine B assay; conditions: MCF7, 48 h; outline: as §1
[3] = read-out: pLC50 (the source's name) (converted)

COc1ccc(CNc2nc3cc(N)cc(N)c3nc2-c2ccccc2)cc1OC
growth at 100 µM (NCI-H460 [1]): 3% | GI50 (CCRF-CEM): 3.47 µM | LC50 (CCRF-CEM): > 100 µM | TGI (CCRF-CEM; read-out: pTGI (converted)): 70.8 µM | GI50 (HL-60(TB)): 3.16 µM | LC50 (HL-60(TB)): > 100 µM | TGI (HL-60(TB); read-out: pTGI (converted)): 81.3 µM | GI50 (SR): 3.31 µM | LC50 (concentration giving 50% net cell death) (SR): > 100 µM | TGI (SR; read-out: pTGI (converted)): 18.2 µM | GI50 (MOLT-4): 3.47 µM | LC50 (MOLT-4): > 100 µM | TGI (MOLT-4; read-out: pTGI (converted)): > 100 µM | GI50 (A549): 20.9 µM | LC50 (A549): > 100 µM | TGI (A549; read-out: pTGI (converted)): 50.1 µM | GI50 (EKVX): 5.89 µM | LC50 (50% net cell kill) (EKVX): > 100 µM | TGI (EKVX; read-out: pTGI (converted)): 30.2 µM | GI50 (HOP-62): 18.2 µM | LC50 (HOP-62): 64.6 µM | TGI (HOP-62; read-out: pTGI (converted)): 34.7 µM | GI50 (HOP-92): 13.5 µM | LC50 (50% net cell death) (HOP-92): 66.1 µM | TGI (HOP-92; read-out: pTGI (converted)): 29.5 µM | GI50 (NCI-H226): 14.5 µM | LC50 (NCI-H226): 64.6 µM | TGI (NCI-H226; read-out: pTGI (converted)): 30.9 µM | GI50 (NCI-H460 [2]): 24 µM | LC50 (50% net cell kill) (NCI-H460 [2]): > 100 µM | TGI (NCI-H460 [2]; read-out: pTGI (converted)): 91.2 µM | GI50 (HCT-15): 30.2 µM | LC50 (HCT-15): > 100 µM | TGI (HCT-15; read-out: pTGI (converted)): > 100 µM | GI50 (HT-29): 1.86 µM | LC50 (HT-29): > 100 µM | TGI (HT-29; read-out: pTGI (converted)): 24.5 µM | GI50 (KM12): 13.2 µM | LC50 (50% net cell kill) (KM12): 72.4 µM | TGI (KM12; read-out: pTGI (converted)): 30.9 µM | GI50 (SNB-75): 16.2 µM | LC50 (SNB-75): 97.7 µM | TGI (SNB-75; read-out: pTGI (converted)): 39.8 µM | GI50 (Malme-3M): 5.62 µM | CC50 (Malme-3M; [3]): 47.9 µM | TGI (Malme-3M; read-out: pTGI (converted)): 18.6 µM | GI50 (UACC-257): 12.9 µM | CC50 (UACC-257; [3]): 55 µM | TGI (UACC-257; read-out: pTGI (converted)): 26.9 µM | GI50 (IGROV-1): 11.5 µM | CC50 (IGROV-1; [3]): > 100 µM | TGI (IGROV-1; read-out: pTGI (converted)): 40.7 µM | GI50 (OVCAR-8): 6.76 µM | CC50 (OVCAR-8; [3]): > 100 µM | TGI (OVCAR-8; read-out: pTGI (converted)): 33.9 µM | GI50 (SK-OV-3): 21.9 µM | CC50 (SK-OV-3; [3]): > 100 µM | TGI (SK-OV-3; read-out: pTGI (converted)): 46.8 µM | GI50 (ACHN): 13.8 µM | CC50 (ACHN; [3]): 81.3 µM | TGI (ACHN; read-out: pTGI (converted)): 33.1 µM | GI50 (TK-10): 16.6 µM | CC50 (TK-10; [3]): 64.6 µM | TGI (TK-10; read-out: pTGI (converted)): 32.4 µM | GI50 (UO-31): 13.5 µM | CC50 (UO-31; [3]): > 100 µM | TGI (UO-31; read-out: pTGI (converted)): 45.7 µM | GI50 (PC-3): 8.32 µM | CC50 (PC-3; [3]): 83.2 µM | TGI (PC-3; read-out: pTGI (converted)): 27.5 µM | GI50 (DU-145): 0.46 µM | CC50 (DU-145; [3]): > 100 µM | TGI (DU-145; read-out: pTGI (converted)): 87.1 µM | GI50 (BT-549): 13.5 µM | CC50 (BT-549; [3]): 79.4 µM | TGI (BT-549; read-out: pTGI (converted)): 32.4 µM | GI50 (T47D): 4.47 µM | CC50 (T47D; [3]): > 100 µM | TGI (T47D; read-out: pTGI (converted)): > 100 µM | GI50 (MCF7): 25.7 µM | CC50 (MCF7; [3]): > 100 µM | TGI (MCF7; read-out: pTGI (converted)): > 100 µM
